Laboratory results reported in ChEMBL document CHEMBL1649441, “Potency and bactericidal activity of iclaprim against recent clinical gram-positive isolates” (2009).
In brackets after ≈: the same amount, converted by molar mass.

Experiments:
Type in all cases: functional
Enterococcus faecium [1] = experiment: Antibacterial activity against Enterococcus faecium assessed as resistant isolates by CLSI broth microdilution method
Enterococcus faecalis [2] = experiment: Antibacterial activity against Enterococcus faecalis assessed as resistant isolates by CLSI broth microdilution method
Enterococcus faecium [3] = experiment: Antibacterial activity against Enterococcus faecium assessed as susceptible isolates by CLSI broth microdilution method
Enterococcus faecalis [4] = experiment: Antibacterial activity against Enterococcus faecalis assessed as susceptible isolates by CLSI broth microdilution method
Enterococcus faecalis [5] = experiment: Antibacterial activity against Enterococcus faecalis by CLSI broth microdilution method
Enterococcus faecium [6] = experiment: Antibacterial activity against Enterococcus faecium by CLSI broth microdilution method
[7] = test system: Streptococcus sp. 'group B'; experiment: Antibacterial activity against Beta-hemolytic Streptococcus group B assessed as resistant isolates by CLSI broth microdilution method
Procedure, shortened: (§1)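 Recent clinical isolates from skin/soft tissue, bloodstream and respiratory specimens. Tested by broth microdilution per CLSI M7-A7 and M100-S18, with the appropriate quality controls. The thymidine content of the test medium was assessed to rule out artifactual inhibition.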

[8] = test system: Streptococcus sp. 'group B'; experiment: Antibacterial activity against Beta-hemolytic Streptococcus group B assessed as susceptible isolates by CLSI broth microdilution method
Procedure, shortened: (§2)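 Clinical isolates from skin/soft tissue, bloodstream and respiratory specimens were tested by broth microdilution per CLSI M7-A7 and M100-S18, with quality controls. Values are the number of isolates inhibited at each concentration, or MIC / percent susceptible. Highest concentration tested was 8 µg/ml for iclaprim and trimethoprim-sulfamethoxazole, and 64 µg/ml for trimethoprim.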

[9] = test system: Streptococcus sp. 'group A'; experiment: Antibacterial activity against Beta-hemolytic Streptococcus group A assessed as resistant isolates by CLSI broth microdilution method; procedure, shortened: as §1
[10] = test system: Streptococcus sp. 'group A'; experiment: Antibacterial activity against Beta-hemolytic Streptococcus group A assessed as susceptible isolates by CLSI broth microdilution method; procedure, shortened: as §2
Staphylococcus aureus [11] = experiment: Antibacterial activity against Methicillin-sensitive Staphylococcus aureus assessed as susceptible isolates by CLSI broth microdilution method
Staphylococcus aureus [12] = experiment: Antibacterial activity against Methicillin-resistant Staphylococcus aureus assessed as resistant isolates by CLSI broth microdilution method
Staphylococcus aureus [13] = experiment: Antibacterial activity against Methicillin-resistant Staphylococcus aureus assessed as susceptible isolates by CLSI broth microdilution method
Staphylococcus aureus [14] = experiment: Antibacterial activity against Methicillin-sensitive Staphylococcus aureus assessed as resistant isolates by CLSI broth microdilution method
Staphylococcus aureus [15] = experiment: Antibacterial activity against Methicillin-sensitive Staphylococcus aureus by CLSI broth microdilution method
Staphylococcus aureus [16] = experiment: Antibacterial activity against Methicillin-resistant Staphylococcus aureus by CLSI broth microdilution method
[17] = test system: Streptococcus sp. 'group A'; experiment: Antibacterial activity against Beta-hemolytic Streptococcus group A by CLSI broth microdilution method; procedure, shortened: as §2
[18] = test system: Streptococcus sp. 'group B'; experiment: Antibacterial activity against Beta-hemolytic Streptococcus group B by CLSI broth microdilution method; procedure, shortened: as §2

| Structure (SMILES) | Activity (Enterococcus faecium [1]) [%] | Activity (Enterococcus faecalis [2]) [%] | Activity (Enterococcus faecium [3]) [%] | Activity (Enterococcus faecalis [4]) [%] | MIC50 (Enterococcus faecalis [5]) [µg/mL] | MIC90 (Enterococcus faecalis [5]) [µg/mL] | MIC50 (Enterococcus faecium [6]) [µg/mL] | MIC90 (Enterococcus faecium [6]) [µg/mL] | Activity [8] [%] | Activity [10] [%] | Activity (Staphylococcus aureus [11]) [%] | Activity (Staphylococcus aureus [12]) [%] | Activity (Staphylococcus aureus [13]) [%] | Activity (Staphylococcus aureus [14]) [%] | MIC50 (Staphylococcus aureus [15]) [µg/mL] | MIC90 (Staphylococcus aureus [15]) [µg/mL] | MIC50 [17] [µg/mL] | MIC90 [17] [µg/mL] | MIC50 [18] [µg/mL] | MIC90 [18] [µg/mL] | also measured |
| --- | --- | --- | --- | --- | --- | --- | --- | --- | --- | --- | --- | --- | --- | --- | --- | --- | --- | --- | --- | --- | --- |
| CC1(C)S[C@@H]2[C@H](NC(=O)[C@H](N)c3ccccc3)C(=O)N2[C@H]1C(=O)O [AMPICILLIN] | 88.1 | 0 | 11.9 | 100 | ≤ 4 | ≤ 4 | > 16 | > 16 | – | – | – | – | – | – | – | – | – | – | – | – | MIC (Enterococcus faecalis [5]): ≤ 4 µg/mL |
| CCC[C@@H]1C[C@@H](C(=O)N[C@@H]([C@H]2O[C@H](SC)[C@H](O)[C@@H](O)[C@H]2O)[C@H](C)Cl)N(C)C1 [CLINDAMYCIN] | – | – | – | – | > 4 | > 4 | > 4 | > 4 | 88.7 | 96.4 | 96.4 | 47 | 52.7 | 3.4 | ≤ 0.12 | ≤ 0.12 | ≤ 0.12 | ≤ 0.12 | ≤ 0.12 | > 4 | Activity [7]: 10.3%; Activity [9]: 3.3%; MIC90 (Staphylococcus aureus [16]): > 4 µg/mL; MIC [17]: ≤ 0.12 µg/mL; MIC [18]: ≤ 0.12 µg/mL |
| CC[C@H]1OC(=O)[C@H](C)[C@@H](O[C@H]2C[C@@](C)(OC)[C@@H](O)[C@H](C)O2)[C@H](C)[C@@H](O[C@@H]2O[C@H](C)C[C@H](N(C)C)[C@H]2O)[C@](C)(O)C[C@@H](C)C(=O)[C@H](C)[C@@H](O)[C@]1(C)O [ERYTHROMYCIN] | 84.5 | 52.9 | 3 | 13.5 | > 4 | > 4 | > 4 | > 4 | 73 | – | 77.9 | 84.3 | 14.6 | 21.1 | 0.25 (≈ 0.341 µM) | > 4 | ≤ 0.12 | > 4 | ≤ 0.12 | > 4 | Activity [7]: 26%; Activity [9]: 16.1%; MIC50 (Staphylococcus aureus [16]): > 4 µg/mL; MIC [17]: ≤ 0.12 µg/mL |
| C[C@H]1COc2c(N3CCN(C)CC3)c(F)cc3c(=O)c(C(=O)O)cn1c23.C[C@H]1COc2c(N3CCN(C)CC3)c(F)cc3c(=O)c(C(=O)O)cn1c23.O [LEVOFLOXACIN] | 82.2 | 34.2 | 14.2 | 65.2 | 1 | > 4 | > 4 | > 4 | 99.5 | – | 94.2 | 82.4 | 16.8 | 5.6 | 0.25 | 0.5 | 0.5 | 1 | 0.5 | 1 | Activity [7]: 0.5%; Activity [9]: 0%; MIC50 (Staphylococcus aureus [16]): > 4 µg/mL; MIC90 (Staphylococcus aureus [16]): > 4 µg/mL |
| CC(=O)NC[C@H]1CN(c2ccc(N3CCOCC3)c(F)c2)C(=O)O1 [LINEZOLID] | 0.7 | 0 | 99.3 | 100 | 1 (≈ 2.96 µM) | 2 (≈ 5.93 µM) | 1 (≈ 2.96 µM) | 2 (≈ 5.93 µM) | 100 | 100 | 100 | – | – | – | 2 (≈ 5.93 µM) | 2 (≈ 5.93 µM) | 1 (≈ 2.96 µM) | 1 (≈ 2.96 µM) | 1 (≈ 2.96 µM) | 1 (≈ 2.96 µM) | MIC50 (Staphylococcus aureus [16]): 2 µg/mL (≈ 5.93 µM); MIC90 (Staphylococcus aureus [16]): 2 µg/mL (≈ 5.93 µM) |
| CC1(C)S[C@@H]2[C@H](NC(=O)Cc3ccccc3)C(=O)N2[C@H]1C(=O)O [PENICILLIN G] | – | – | – | – | – | – | – | – | 100 | 100 | – | – | – | – | – | – | ≤ 0.06 | ≤ 0.06 | ≤ 0.06 | ≤ 0.06 | MIC [17]: ≤ 0.06 µg/mL; MIC [18]: ≤ 0.06 µg/mL |
| CN(C)[C@@H]1C(O)=C(C(N)=O)C(=O)[C@@]2(O)C(O)=C3C(=O)c4c(O)cccc4[C@@](C)(O)[C@H]3C[C@@H]12 [TETRACYCLINE] | 32 | 71.3 | 67.3 | 28.4 | > 16 | > 16 | ≤ 0.5 | > 16 | 21.6 | 90.2 | 95.8 | 12.8 | 86.5 | 4 | ≤ 0.5 | ≤ 0.5 | ≤ 0.5 | ≤ 0.5 | > 16 | > 16 | Activity [7]: 77.9%; Activity [9]: 9.6%; MIC90 (Staphylococcus aureus [16]): > 16 µg/mL; MIC [17]: ≤ 0.5 µg/mL; MIC (Enterococcus faecium [6]): ≤ 0.5 µg/mL |
| CN[C@H](CC(C)C)C(=O)N[C@H]1C(=O)N[C@@H](CC(N)=O)C(=O)N[C@H]2C(=O)N[C@H]3C(=O)N[C@H](C(=O)N[C@H](C(=O)O)c4cc(O)cc(O)c4-c4cc3ccc4O)[C@H](O)c3ccc(c(Cl)c3)Oc3cc2cc(c3O[C@@H]2O[C@H](CO)[C@@H](O)[C@H](O)[C@H]2O[C@H]2C[C@](C)(N)[C@H](O)[C@H](C)O2)Oc2ccc(cc2Cl)[C@H]1O [VANCOMYCIN] | 43.2 | 1.9 | 55.8 | 97.7 | 1 (≈ 0.69 µM) | 2 (≈ 1.38 µM) | 1 (≈ 0.69 µM) | > 16 | 100 | 100 | 100 | 0 | 100 | 0 | 1 (≈ 0.69 µM) | 1 (≈ 0.69 µM) | ≤ 0.5 | ≤ 0.5 | ≤ 0.5 | ≤ 0.5 | MIC50 (Staphylococcus aureus [16]): 1 µg/mL (≈ 0.69 µM); MIC90 (Staphylococcus aureus [16]): 1 µg/mL (≈ 0.69 µM); MIC [17]: ≤ 0.5 µg/mL; MIC [18]: ≤ 0.5 µg/mL |
